Experiment [1] has as its target T1, MdIPMS2 (Malus domestica, UniProt A0A498KQL4).
T1 sequence (A0A498KQL4 64-634): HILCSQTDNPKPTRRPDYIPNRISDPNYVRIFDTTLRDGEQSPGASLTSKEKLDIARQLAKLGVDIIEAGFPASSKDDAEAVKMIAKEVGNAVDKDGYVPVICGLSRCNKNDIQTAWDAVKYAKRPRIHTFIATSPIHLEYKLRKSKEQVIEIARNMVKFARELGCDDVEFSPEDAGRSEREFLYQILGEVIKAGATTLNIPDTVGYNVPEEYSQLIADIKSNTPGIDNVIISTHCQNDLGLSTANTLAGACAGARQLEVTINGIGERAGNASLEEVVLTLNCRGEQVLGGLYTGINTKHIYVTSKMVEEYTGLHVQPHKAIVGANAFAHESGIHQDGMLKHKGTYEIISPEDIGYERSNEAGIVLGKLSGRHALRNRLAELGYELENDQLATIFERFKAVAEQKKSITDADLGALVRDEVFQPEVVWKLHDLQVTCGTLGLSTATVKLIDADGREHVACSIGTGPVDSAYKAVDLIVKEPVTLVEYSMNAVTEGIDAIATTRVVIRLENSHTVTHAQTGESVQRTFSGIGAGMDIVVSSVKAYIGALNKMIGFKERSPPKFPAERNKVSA
As to the kind of experiment: DTNB endpoint assay, feedback inhibition. The experiment is classed as biochemical. The note with it: read-out: % inhibition at 0.05 mM.

Experiment [2] deals with T2, MdIPMS1 (Malus domestica, UniProt A0A498I0D3).
T2 sequence (A0A498I0D3 59-236): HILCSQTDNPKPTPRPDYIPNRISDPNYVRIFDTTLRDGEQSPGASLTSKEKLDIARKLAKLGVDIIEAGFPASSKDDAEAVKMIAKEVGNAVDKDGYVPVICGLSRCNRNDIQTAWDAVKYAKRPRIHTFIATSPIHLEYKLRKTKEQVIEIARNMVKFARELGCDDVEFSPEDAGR
T2 sequence (A0A498I0D3 250-642): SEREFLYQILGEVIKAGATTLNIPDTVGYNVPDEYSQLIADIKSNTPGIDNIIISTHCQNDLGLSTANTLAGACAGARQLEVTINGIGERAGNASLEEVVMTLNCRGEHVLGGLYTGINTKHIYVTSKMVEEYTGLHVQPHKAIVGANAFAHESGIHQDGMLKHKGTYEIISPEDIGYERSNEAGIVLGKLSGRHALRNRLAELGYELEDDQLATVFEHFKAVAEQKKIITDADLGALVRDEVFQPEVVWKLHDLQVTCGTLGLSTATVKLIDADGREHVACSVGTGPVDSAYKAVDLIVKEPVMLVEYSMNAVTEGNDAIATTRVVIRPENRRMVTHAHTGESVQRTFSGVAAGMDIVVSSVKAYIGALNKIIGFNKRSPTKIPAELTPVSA
As to the kind of experiment: DTNB endpoint assay, feedback inhibition. It is filed as biochemical. The note with it: read-out: % inhibition at 0.05 mM.

The next experiment has as its system MdCMS_1. As to the kind of experiment: DTNB endpoint assay, Lineweaver-Burk. The experiment is classed as biochemical, Malus domestica. The note with it: read-out: Km ± SE. Put shortly:
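Recombinant apple enzyme expressed in E. coli BL21 (ORF with or without putative chloroplast transit peptide) and purified. Activity measured by DTNB (Ellman's reagent) endpoint assay. Acetyl-CoA was varied with pyruvate held saturating at 10 mM. Absorbance was corrected against an identical mixture lacking α-ketoacid. Km was obtained by regression of Lineweaver–Burk plots, with two to three replications per regression.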

For experiment [3], the target named is T2, MdIPMS1. As to the kind of experiment: DTNB endpoint assay, feedback inhibition. It is filed as biochemical. The note with it: 10 mM α-ketoisovalerate; threonine range 0 to 10 mM.
Experiment [4] has as its target T1, MdIPMS2. As to the kind of experiment: DTNB endpoint assay, feedback inhibition. The note with it: 10 mM α-ketoisovalerate; threonine range 0 to 10 mM. The experiment is classed as biochemical.

Read-outs that look alike come from different tables or passages of the source.

Regarding `CC(C)C[C@H](N)C(=O)O` [leucine], the results for the inhibition at 50 µM on MdIPMS2 [1] and at MdIPMS1 [2] were 70% and 40%, respectively. For the compound `CC(=O)C(=O)O` [Pyruvate], the Km in the experiment with MdCMS_1 (co-substrate acetyl-CoA) is 2450 µM. As to `CCC(=O)C(=O)O` [α-Ketobutyrate], the Km with MdCMS_1 (co-substrate acetyl-CoA) turned out to be 3560 µM.

On to `C[C@@H](O)[C@H](N)C(=O)O` [threonine], for which the “% inhibition” value at MdIPMS1 [3] and at MdIPMS2 [4] was “both MdIPMS proteins were inhibited by elevated levels of threonine” each time. Take `CC(=O)SCCNC(=O)CCNC(=O)[C@H](O)C(C)(C)COP(=O)(O)OP(=O)(O)OC[C@H]1O[C@@H](n2cnc3c(N)ncnc32)[C@H](O)[C@@H]1OP(=O)(O)O` [Acetyl-CoA]: the Km with MdCMS_1 (saturating (10 mM) pyruvate) was determined as 6.6 ± 0.9 µM.

(Values after publication PMC7826400 (Proceedings of the National Academy of Sciences of the …, 2021).)
